Only some compounds are listed: those with a hit (about 1.9% of all), similar ones and a draw of the others.
M5 PAM: potentiates acetylcholine response at human M5 receptor. P08912. CHO-K1 hM5, Fluo-8 calcium, ACh EC20 PAM; 0% = ACh EC20, 100% = ACh EC100. activation, % at 3 µM. actives 0.3% (n = 360,000);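 active means activation above the run cutoff, the mean activation of all test compounds plus 3 SD, cut at about 18% in these data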
Target sequence (P08912 whole entry, looked up): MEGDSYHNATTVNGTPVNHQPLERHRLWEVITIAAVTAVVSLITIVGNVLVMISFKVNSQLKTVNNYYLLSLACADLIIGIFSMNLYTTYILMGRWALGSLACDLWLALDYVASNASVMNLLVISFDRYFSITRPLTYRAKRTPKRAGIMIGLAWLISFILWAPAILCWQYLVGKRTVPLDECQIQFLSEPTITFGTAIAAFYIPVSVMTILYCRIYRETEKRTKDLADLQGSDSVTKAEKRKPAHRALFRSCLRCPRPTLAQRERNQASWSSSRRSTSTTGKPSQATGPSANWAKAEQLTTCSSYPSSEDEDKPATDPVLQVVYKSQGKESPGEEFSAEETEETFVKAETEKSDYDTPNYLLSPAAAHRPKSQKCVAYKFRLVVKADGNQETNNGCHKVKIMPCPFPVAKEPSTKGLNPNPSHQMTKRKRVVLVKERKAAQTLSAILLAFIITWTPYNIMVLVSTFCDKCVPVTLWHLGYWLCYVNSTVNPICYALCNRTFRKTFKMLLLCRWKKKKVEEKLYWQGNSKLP
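System – CHO-K1 hM5 cells · Compound – 3 µM, single dose · Incubation – compound preincubation 140 s before EC20 acetylcholine addition · Technique – Fluo-8 calcium fluorescence · Measure – Max/basal fluorescence ratio as % of EC20–EC100 ACh window · Benchmarks – low control EC20 acetylcholine (0%), high control EC100 acetylcholine (100%) · Replication – singlicate, one well per test compound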
CHRM5 agonist: agonists of human muscarinic M5 receptor (CHRM5); P08912; CHO-K1 hM5 cells, Fluo-8 calcium fluorescence; 0% DMSO wells, 100% maximal acetylcholine response; activation, % at 3 µM; actives 0.19% (n = 360,000); AID 624037;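 active means activation above the run's mean over test compounds plus 3 SD, cut at about 23% in these data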;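 further: signal is peak over basal fluorescence ratio across the kinetic read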
M5 antag: antagonists of human muscarinic M5 receptor (CHRM5); P08912; CHO-hM5 cells, Fluo-8 calcium fluorescence, ACh EC80; inhibition, % at 3 µM; actives 0.59% (n = 360,000); AID 624040;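 active means inhibition above a per-plate cutoff, the mean of that plate's test compounds plus 3 SD, cut at about 27% in these data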
M4 PAM: CHRM4 positive allosteric modulation. CHO-K1 hM4/Gqi5, Fluo-8 calcium fluorescence, ACh EC20; 0% = ACh EC20, 100% = maximal ACh. activation, % at 3 µM. actives 0.4% (n = 360,000). AID 624126;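 active means activation above its plate's cutoff, the mean activation of sample wells plus 3 SD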
CHRM4 antagonist: antagonists of human muscarinic M4 receptor (CHRM4) | P08173 | CHO-hM4 cells, ACh EC80, Fluo-8 calcium fluorescence | inhibition, % at 3 µM | actives 0.73% (n = 360,000) | AID 624125;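 active means inhibition above its plate's cutoff, the mean inhibition of sample wells plus 3 SD, cut at about 27% in these data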
CHRM4 agonist: CHRM4 agonism in calcium assay | P08173 | CHO-K1 hM4/Gqi5, Fluo-8 calcium fluorescence; vehicle 0%, full acetylcholine response 100% | activation, % at 3 µM | actives 0.14% (n = 360,000);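 active means activation above the run mean over all test wells plus 3 SD, cut at about 32% in these data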;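 further: peak over basal fluorescence ratio per well then scaled between controls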
Of the large screens only hits and unclear results are named; the others gave an inactive call.

CC1(C)CC(=O)C(N=Nc2cccc(S(=O)(=O)N3CCOCC3)c2)=C(O)C1	M4 PAM 25
O=C(O)c1cccc(Cn2cc(Br)cn2)c1	none
Clc1ccc(C(CCN2CCCC2)Cc2ccccc2)cc1 (stereo not given)	CHRM4 antagonist 31.8
COc1cccc(-c2cc(NC(C)=O)c3ncc(-c4ccc(OC)c(OC)c4)n3c2)c1	none
COc1ccc(Cc2nnc(NC(=O)CSc3ccc(C)cc3)s2)cc1OC	CHRM5 agonist 74, CHRM4 agonist 95
CCN(CC)c1ccc2cc(C=O)c(=O)oc2c1	CHRM5 agonist 29
CC(C)(C)c1ccc(S(=O)(=O)NC(=O)C2(C)CCN2C(=O)Cc2ccc(-c3ccccc3)cc2)cc1 (stereo not given)	none
O=C(C[n+]1cc(-c2ccc(Cl)c(Cl)c2)n2c1CCC2)N1c2ccccc2Sc2ccccc21	M5 antag 99.5, CHRM4 antagonist 98.4
O=C(Nc1ccc(OC(F)F)cc1)Nc1cccc(C(F)(F)F)c1	M5 antag 37.4
CCCCN(C(=O)c1ccccc1Cl)C(CC(C)C)c1nc2ccccc2[nH]1 (stereo not given)	none
O=C1NC(=O)C2(N1)c1ccccc1-c1ccccc12	none
Cc1cccc(C(=O)O/N=C(\N)c2cccc([N+](=O)[O-])c2)c1	none
CN(CC(=O)NCc1ccco1)CC(=O)Nc1c(Cl)cccc1Cl	M5 PAM 18
C/C(CC(=O)Nc1cccnc1)=N\NC(=O)c1ccc([N+](=O)[O-])c(Cl)c1	none
CC(C)c1ccc(S(=O)(=O)Nc2ccc(SC(F)F)cc2)cc1	CHRM4 antagonist 28.1
CCN(CC)CC#CCC(O)(c1ccccc1)C1CCCC1 (stereo not given)	M5 antag 94.7, CHRM4 antagonist 95.3
CC1(c2ccc(Cl)cc2)NC(=O)N(CC(=O)N2CCc3ccccc32)C1=O (stereo not given)	CHRM5 agonist 40, CHRM4 agonist 38
Nc1nonc1C(=O)NCCNCc1cc(Br)ccc1OCc1ccccc1F	CHRM4 antagonist 31.7
COc1ccc(-c2cn(-c3ccc(C)cc3)c(=O)n2CC(=O)Nc2cccc(F)c2)cc1	M5 PAM 26
COc1ccc(NC(=S)NC(NC(=O)c2cccc(Cl)c2)C(Cl)(Cl)Cl)c([N+](=O)[O-])c1 (stereo not given)	M5 antag 39
Cc1ccc(NC(=O)CNc2ccc(Cl)c(Cl)c2)cc1S(=O)(=O)N(C)C	CHRM4 antagonist 33
Cc1ccc(F)cc1C(=O)N1CCCCC1c1cc(C(=O)Nc2ccc(F)c(Cl)c2)no1 (stereo not given)	none
Nc1c(C(=O)CSc2n[nH]c(-c3ccccc3Br)n2)c(=O)[nH]c(=O)n1C1CC1	none
CN1OC[C@@H]2CN(S(=O)(=O)c3cccc4ccccc34)[C@H](c3ccc(-c4cccnc4)cc3)C[C@@H]21	none
C[C@@H]1CN([C@@H](C)CO)C(=O)c2cc(Br)cnc2O[C@@H]1CN(C)S(=O)(=O)c1ccc(F)cc1	none
S=C(NCCCN1CCOCC1)N(Cc1ccccc1)Cc1ccccc1	M5 antag 31
Cc1cc(NC(=O)COC(=O)C2CCCN2C(=O)c2cccs2)no1 (stereo not given)	M5 PAM 32
COc1ccc(NC2=NCC(Cc3ccc(Br)cc3)S2)cc1 (stereo not given)	CHRM4 antagonist 29.3
CCc1nc2ccc(C(=O)Nc3cc(-c4ccccc4)ccc3OC)cn2c1N(C)C(=O)c1cccc(OC)c1	none
C/C(=N\Nc1nnc(-c2ccccc2)c(-c2ccccc2)n1)c1cccc([N+](=O)[O-])c1	none
COCCNC(=O)C1(C)CCCN(C(=O)c2c(F)ccc(C)c2F)C1 (stereo not given)	none
O=C(CN1C(=O)CCC1=O)Nc1cccc(NC(=O)CN2C(=O)CCC2=O)c1	M5 PAM 19.3
CCOC(=O)C1CCCN(CC(=O)c2ccc(F)cc2)C1 (stereo not given)	CHRM5 agonist 27
Cc1ccc(SCc2[nH]nc3c2C2(CCSCC2)C(C#N)=C(N)O3)cc1	none
Cc1ccc(-c2nc3sc4c(c3c(=O)n2N)CC(C)(C)OC4)cc1	none
COc1cccc(OC(=O)c2cc3ccccc3oc2=O)c1	M5 PAM 19, M4 PAM 18
Nc1ccccc1-c1nnc2n1CCCCC2	none
CCOc1ccc(Cl)cc1-c1cc(C(=O)Nc2ccc(F)cc2)[nH]n1	none
Cc1ccc2c(c1)C(c1ccc(F)cc1)N(C(=O)c1ccccc1Br)CC(=O)N2 (stereo not given)	CHRM4 antagonist 65.7
CC(C)Sc1cc(N2CCOCC2)nc(-c2ccccc2)n1	M4 PAM 31.9
COCC(=O)N(C)C[C@H]1Oc2cc(C#Cc3cccnc3)ccc2S(=O)(=O)N([C@H](C)CO)C[C@H]1C	none
CC1=C(C(=O)N(C(C)C)C(C)C)CC(CC(=O)NC(c2ccccc2)c2ccccc2)C(=O)N1CCC1=CCCCC1 (stereo not given)	none
Cc1ccc2occ(/C=N/NC(=O)c3ccncc3)c(=O)c2c1	M4 PAM 19.8
Cc1c(NC(=O)c2cc(-c3cccs3)nc3ccccc23)c(=O)n(-c2ccccc2)n1C	M5 antag 27.1
COc1ccc(/C=C2\SC(=S)N(C(Cc3ccccc3)C(=O)O)C2=O)cc1 (stereo not given)	none
CSc1ncnc2c1ncn2CCCN1CCN(Cc2cccc3ccccc23)CC1	none
COc1ccc(Br)cc1S(=O)(=O)NNC(=O)c1c(C)nc2ccccn12	none
CCOC(=O)N1CCC(NC2CCCCCCC2)CC1	CHRM4 antagonist 47
COc1ccc(C2=NOC(C(=O)NCc3ccc(F)cc3)C2)cc1 (stereo not given)	none
CCOc1ccccc1N(CC(=O)NCCSc1ccccn1)S(=O)(=O)c1ccccc1	CHRM4 agonist 32.5
CCOC(=O)N1CCC(N2CCN(C3CCCC3)C(CCO)C2)CC1 (stereo not given)	CHRM4 antagonist 80
COC(=O)C[C@H]1C=C[C@H](NC(=O)c2cccc(F)c2)[C@@H](CO)O1	none
COc1ccc(C(C#N)=Cc2ccc(N(C)CCC#N)cc2)cc1	M5 antag 28
CCCOc1ccc(F)cc1-c1cc(C(=O)Nc2ccc(OC)cc2C)[nH]n1	none
COc1ccc(OC)c(-c2nnc3n2N=C(c2ccc(OC)c(OCC4CC4)c2)CS3)c1	CHRM4 antagonist 28.8
Cc1c(C(=O)NCCCn2ccnc2)oc2ccccc12	M5 PAM 18.4
Cc1noc(C)c1NC(=O)N(C)C[C@@H]1Oc2cc(Br)ccc2S(=O)(=O)N([C@H](C)CO)C[C@@H]1C	none
Cc1noc(C)c1COc1ccccc1C(=O)NCc1ccccc1Cl	M5 antag 98.9
CC1CC(C)CN(c2ncc3c(n2)CC(c2ccc(Cl)cc2)CC3=O)C1 (stereo not given)	M5 PAM 38.6
COc1ccc(C(O)(CCN2CCCCC2)C2CCCCC2)cc1 (stereo not given)	M5 antag 64.4, CHRM4 antagonist 74.8
CN(C)c1ccc(/C=C/C(=O)c2ccc3c(c2)OCO3)cc1	CHRM5 agonist 75.9, CHRM4 antagonist 26.8, CHRM4 agonist 120.8
CC(C)(C)n1cnc2cc(NCc3ccc(Br)cc3)ccc21	M5 antag 27

From PubChem BioAssay
